According to ChEMBL document CHEMBL1128261, “Synthesis and biological activity of thiazolylindolequinones, analogues of the natural product BE 10988” (J Med Chem, 1995):
pIC50: −log10 of the molar value.

Assays:
[1] = test system: SK-BR-3; assay: The IC50 value was measured on human breast cancer cell line SK-BR-3.; type: functional, cell-based
Outline: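 SKBr3 breast cancer cells were seeded at 10^4 cells/well for exponential growth over 4 days. Graded compound concentrations were added 2 h after plating (4 wells per concentration), with continuous exposure for 4 days and MTT growth readout. Each experiment was done at least twice, and IC50 was derived from the cumulative data.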

[2] = test system: V79; assay: The IC50 value was measured on V79 cells in the presence of air using MTT assay.; type: functional, cell-based; settings: Cricetulus griseus
Outline: (§1)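 V79 Chinese hamster cells were exposed to drug under aerobic (air) or hypoxic (N2) conditions. After the drug was removed, cells proliferated for 3 days before MTT assay. IC50 is the concentration killing 50% of cells under the initial treatment condition.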

[3] = test system: V79; assay: The IC50 value was measured on V79 cells in the presence of nitrogen using MTT assay.; type: functional, cell-based; settings: Cricetulus griseus; outline: as §1
[4] = Ratio of IC50 against V79 cells in the presence of air to that of nitrogen.; type: functional

`O=C1c2c(O)ccc(O)c2C(=O)c2c(NCCNCCO)ccc(NCCNCCO)c21` [MITOXANTRONE] showed a pIC50 [1] of 7.80.
Work on `COC1=CC(=O)c2c(c(-c3nc(C)cs3)cn2C)C1=O` yielded a pIC50 [1] of 5.85, a pIC50 [2] of 4.14 and a pIC50 [3] of 4.32. For the same compound, the Ratio [4] was 1.5.
`CCOC(=O)c1csc(-c2cn(C)c3c2C(=O)C(OC)=CC3=O)n1` gave a pIC50 [1] of 4.56, a pIC50 [2] of 3.37 and a pIC50 [3] of 3.46. It also gave a Ratio [4] of 1.2.
`CCOC(=O)c1nc(-c2cn(C)c3c2C(=O)C(OC)=CC3=O)cs1` gave a pIC50 [1] of 4.77, a pIC50 [2] of 4.41 and a pIC50 [3] of 4.22. It also gave a Ratio [4] of 0.64.
`Cn1cc(-c2nc(C(N)=O)cs2)c2c1C(=O)C=C(N)C2=O` gave a pIC50 [1] of 5.06, a pIC50 [2] of 5.21 and a pIC50 [3] of 5.29. For the same compound, the Ratio [4] was 1.2.
`Cn1cc(-c2csc(C(N)=O)n2)c2c1C(=O)C=C(N)C2=O` gave a pIC50 [1] of 5.39, a pIC50 [2] of 5.26 and a pIC50 [3] of 5.39. The Ratio [4] was 1.3.
In the case of `Cc1csc(-c2cn(C)c3c2C(=O)C(=N)C=C3O)n1`, the pIC50 [1] was 6.14, the pIC50 [2] was 4.99 and the pIC50 [3] was 5.22. The Ratio [4] was 1.7.
For `CCOC(=O)c1coc(-c2cn(C)c3c2C(=O)C(OC)=CC3=O)n1`, the pIC50 [1] was 5.32, the pIC50 [2] was 4.29 and the pIC50 [3] was 4.34. For the same compound, the Ratio [4] was 1.1.
